Lmaj promast – reduces viability of Leishmania major promastigotes. actives 9% (n = 200,000). inhibition, % at 10 µM. resazurin fluorescence viability; in the data active = inhibition above about 50%;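 note: promastigotes grown with compound for 44 hours at 28 °C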
ABCB1 block – blocks JC-1 efflux by human ABCB1 transporter; P08183; CCRF-Adr cells, flow cytometry; inhibition, % at 6.6 µM; actives 0.067% (n = 190,000); in the data active = inhibition above about 40%;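 note: 0% = vehicle and 100% = reference inhibitor; higher value means more JC-1 retained so stronger ABCB1 efflux block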
WT yeast gro inh – growth inhibition of WT yeast, mitochondrial fusion screen. actives 2.1% (n = 190,000). mitochondrial fusion phenotypic screen, WT strain. inhibition, % at 10 µM; in the data active = inhibition above about 58%; tested in S. cerevisiae
ABCG2 inh – blocks JC-1 efflux by human ABCG2 transporter. Q9UNQ0. IgMXP3 cells, flow cytometry. inhibition, % at 6.6 µM. actives 0.1% (n = 190,000);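 active = inhibition above 80%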;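 note: 0% = DMSO and 100% = nicardipine control wells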
Target sequence (Q9UNQ0 whole entry, looked up): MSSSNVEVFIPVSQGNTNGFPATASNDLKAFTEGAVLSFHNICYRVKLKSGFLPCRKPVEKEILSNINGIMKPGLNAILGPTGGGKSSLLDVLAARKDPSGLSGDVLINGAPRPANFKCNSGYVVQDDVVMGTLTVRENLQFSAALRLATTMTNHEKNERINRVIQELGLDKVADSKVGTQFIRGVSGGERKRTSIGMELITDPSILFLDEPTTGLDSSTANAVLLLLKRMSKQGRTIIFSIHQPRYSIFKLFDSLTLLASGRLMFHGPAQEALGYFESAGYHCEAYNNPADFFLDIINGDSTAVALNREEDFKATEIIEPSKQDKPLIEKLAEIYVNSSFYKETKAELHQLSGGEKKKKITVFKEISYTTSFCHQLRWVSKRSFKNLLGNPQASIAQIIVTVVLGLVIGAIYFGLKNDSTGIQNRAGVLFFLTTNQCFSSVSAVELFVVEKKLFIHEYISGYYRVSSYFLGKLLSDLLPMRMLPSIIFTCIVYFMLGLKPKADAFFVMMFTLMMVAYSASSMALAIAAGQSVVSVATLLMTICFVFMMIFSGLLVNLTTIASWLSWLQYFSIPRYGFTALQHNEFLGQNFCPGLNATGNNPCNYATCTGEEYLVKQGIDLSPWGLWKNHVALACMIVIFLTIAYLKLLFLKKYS
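Test system: IgMXP3 (ABCG2) plus far-red-tagged CCRF-Adr (ABCB1) cells / Amount: 3 million cells/mL in well / Reagent: JC-1 transporter substrate / Timing: 10 min compound exposure, 25 °C / Signal: flow cytometry, 530 nm JC-1 signal / Read-out: percent efflux inhibition, scaled nicardipine 100% to DMSO 0% / Benchmarks: nicardipine as high control, DMSO as low control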
RAM inhibit – inhibitors of the yeast RAM network. S. cerevisiae dse1pr::URA3 reporter, 5-FOA growth OD615, 2 d; analog-sensitive cbk1-as2 kinase mutant strain. inhibition, % at 50 µM. actives 1.8% (n = 190,000). AID 868;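 active = inhibition above a set limit, 3 SD over mean compound inhibition, cut at about 8.4% in these data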;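 note: 0% = DMSO-only wells with no growth and 100% = 10 µM 1-NA-PP1 full growth; inhibition rescues growth on 5-FOA so higher OD means more RAM inhibition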
Active calls of the source: *; . = no result shown. Most compounds without a hit are left out; they make up all but 12% or so of the library.

SMILES | Lmaj promast | ABCB1 block | WT yeast gro inh | ABCG2 inh | RAM inhibit
COc1ccc(N2CCN(C(=O)CSc3ncccc3-c3nc4ccccc4[nH]3)CC2)cc1 | 58* | 0 | 18 | 0 | 0
CCOC(=O)C(NC(=O)N(C)C)(Nc1sc(C)c(CC)c1C#N)C(F)(F)F (stereo not given) | -4 | -1 | 3 | -2 | 2
O=C(NNC(=O)C(c1ccccc1)c1ccccc1)c1ccccn1 | 99* | 1 | -21 | 9 | 0
Cc1cccc(-n2c(C)cc(/C=C3\C(=N)N4N=C(CC(C)C)SC4=NC3=O)c2C)c1 | 59* | 1 | 2 | 2 | 8
COc1ccc(N2CCN(C(=O)CC34CC5CC(CC(C5)C3)C4)CC2)c([N+](=O)[O-])c1 | 30 | 3 | 66* | 44 | 10.0*
CN(C)C(=O)C(=O)c1cccn1-c1cccc(Cl)c1C#N | -3 | 1 | -14 | 2 | 0
COc1cc(C2CC(=O)c3cnc(N4CCN(Cc5ccccc5)CC4)nc3C2)cc(OC)c1OC (stereo not given) | 46 | 2 | 2 | 4 | 4
O=c1c2[nH]c3ccccc3c2ncn1CCC1=CCCCC1 | 4 | 0 | 24 | 0 | 3
C=CCn1c(O)c(N=NC(=O)OCC)c2ccccc21 | -6 | 0 | -6 | 30 | 1
CCOc1ccccc1NC(=O)CN1C(=O)C(=O)N(Cc2ccco2)C1=O | -1 | 0 | 1 | 1 | 0
CC1CCc2c(C(=O)NCCCN3CCOCC3)csc2C1 (stereo not given) | 93* | 0 | 9 | 0 | 0
COc1ccc(C2Oc3ccccc3C3=C2C(c2cccs2)n2ncnc2N3)cc1 (stereo not given) | 69* | 1 | 20 | 2 | 3
Cc1noc(C)c1S(=O)(=O)N1CCC(C(=O)NC2CCCc3ccccc32)CC1 (stereo not given) | 60* | 1 | 2 | 3 | 3
O=C(COC(=O)CCSc1ccccc1)NCc1ccc(F)cc1 | -4 | 0 | 1 | 1 | 0
CN1CCN(c2ncnc3c2c(-c2ccccc2)cn3-c2ccc(F)cc2)CC1 | 58* | 2 | 19 | 2 | 0
NS(=O)(=O)c1ccc(CCNC(=O)CNS(=O)(=O)c2cccc(Br)c2)cc1 | -5 | 1 | -9 | 2 | -1
CCc1cccc(NC(=O)C2CCN(S(=O)(=O)c3cccs3)CC2)c1 | 10 | 0 | 16 | 2 | 3
COc1ccccc1N1CCN(C(=O)CSc2ncccc2-c2nc3ccccc3[nH]2)CC1 | 50* | -5 | -5 | -11 | 2
O=[N+]([O-])c1cccc(/C=N/Nc2nc(N3CCOCC3)nc(N3CCOCC3)n2)c1 | 73* | 1 | -4 | 9 | 4
CC(C)CC(C(=O)NC1CCCC1)N(Cc1cccs1)C(=O)c1snc(C(N)=O)c1N (stereo not given) | 93* | 3 | -6 | 2 | 0
CC1CC(C)CN(CC(O)COc2ccc3c(c2)CCC3)C1 (stereo not given) | 89* | 1 | 39 | 3 | 1
Cc1cc(OCCn2ccnc2)cc(C(C)C)c1 | 92* | 0 | 45 | 1 | 1
CCOC(=O)c1c(C)n(C)c2ccc(OCC(O)CN3CCN(C)CC3)cc12 (stereo not given) | 76* | 1 | 8 | 11 | 0
Clc1ncccc1-c1nc2ccccc2n1Cc1ccccc1 | 94* | 1 | 22 | 2 | 0
Cc1ccc(CC(NC(=O)c2ccccc2)C(=O)NC(C)C(=O)O)cc1 (stereo not given) | 84* | 0 | 23 | 0 | 1
SMILES | Lmaj promast | ABCB1 block | WT yeast gro inh | ABCG2 inh | RAM inhibit
O=S(=O)(Cc1ccccc1)c1cnc2ccccc2n1 | 27 | 1 | -30 | 8 | 1
Cc1noc2ncnc(Sc3ccc(Cl)cc3)c12 | 44 | 1 | -2 | 10 | 2
Cc1ccc(NC(=O)C2CCN(S(=O)(=O)c3c(C)noc3C)CC2)cc1C | 99* | 0 | -6 | 6 | 4
Cc1ccc(C(=O)N2CCN(c3ncnc4c3cnn4-c3ccccc3)CC2)cc1 | 53* | . | . | . | .
CC(=C/c1ccccc1)/C=N/Nc1nc(N2CCOCC2)nc(N2CCOCC2)n1 | 63* | 2 | -4 | 7 | 0
O=C(NCCc1ccc(Cl)cc1)/C(=C/c1cccnc1)NC(=O)c1ccccc1 | 59* | 0 | 6 | 4 | -1
O=C1CN(C(=O)CSc2nc3ccccc3n2CCc2ccccc2)c2ccccc2N1 | 58* | 0 | 3 | -7 | -2
Cc1nnc(SCC(=O)Nc2nsc(-c3ccccc3)n2)s1 | -9 | 0 | 7 | 2 | 3
CCc1ccc(CCC(=O)Nc2ccccc2C(=O)O)o1 | -6 | 0 | 77* | 1 | -1
COC(=O)c1ccc(COc2ccccc2/C=C(\C#N)C(=O)Nc2ccc(C)cc2C)cc1 | 10 | -1 | -4 | -3 | 2
CCOC(=O)C1CCN(CCC(=O)Nc2ccc(Cl)cc2)CC1 | 91* | 1 | -13 | 13 | 2
Cc1noc(C)c1S(=O)(=O)N1CCC(C(=O)Nc2ccccn2)CC1 | 5 | 0 | 42 | 1 | 1
C=CCOC(=O)C1C(=O)CC(C)(O)C(C(=O)OCC=C)C1c1ccc(N(C)C)cc1 (stereo not given) | -3 | 0 | -1 | -1 | 0
Cc1ccc(NC(=O)OCc2cc(-c3ccccc3)on2)cc1 | -6 | 0 | 16 | 2 | 9.9*
Cc1ccccc1Cn1c(Cc2ccccc2)nc2ccccc21 | 47 | 1 | 77* | 1 | 1
COc1ccc(C(=O)CC(Nc2ccc([N+](=O)[O-])cc2)c2ccc(Cl)cc2)cc1 (stereo not given) | 31 | 0 | 31 | 1 | 2
CC1(C)CC(=O)c2c(nc(SCC(=O)Nc3nsc(-c4ccccc4)n3)c(C#N)c2-c2ccccc2)C1 | 69* | 6 | 24 | 7 | 4
C=C(C)c1cccc(C(C)(C)NC(=O)N2CCN(C/C=C/c3ccccc3)CC2)c1 | 28 | -5 | 6 | -5 | 2
Cc1c2c(nc3ccccc13)OCC2 | 11 | 1 | -6 | -2 | 1
CC(C)CCn1c(SCC(=O)N2CC(=O)Nc3ccccc32)nc2scc(-c3cccs3)c2c1=O | 4 | 0 | 5 | 1 | 0
CC(C)OCCCNc1ncnc2c1[nH]c1ccccc12 | 70* | 0 | 12 | 6 | 0
CCOc1ccc(-n2cc(-c3ccccc3)c3c(N4CCOCC4)ncnc32)cc1 | 21 | 0 | 59* | -1 | 2
Cc1oc2ccc(O)c(CN3CCOCC3)c2c1C(=O)c1ccc(Cl)cc1 | 52* | 1 | -20 | 2 | 0
CCOc1ccc2nc(NCCNC(=O)Nc3ccccc3)c(C#N)cc2c1 | 9 | 0 | 8 | 1 | 3
COc1ccc(NS(=O)(=O)c2cccc(NC(=O)CCC(=O)c3cccs3)c2)cc1 | -2 | 0 | 2 | -1 | 8
O=C(N/N=C/c1ccc(Br)s1)c1ccncc1 | -6 | 0 | 19 | 4 | 0
Cc1ccccc1-c1nc(CN2CCC(C(=O)NC3CCN(Cc4ccccc4)CC3)CC2)c(C)o1 | 100* | . | 12 | . | .

Source: PubChem (several laboratories)
